CHO parental Ca: counter-screen: ATP calcium response change in parental CHO cells. parental CHO-K1, ATP-induced calcium, Fluo-8 fluorescence. 330,000 tested, 0.63% active. inhibition, % at 5.6 µM;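 active = inhibition above that plate's mean sample inhibition plus 3 SD, cut at about 26% in these data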
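test system = CHO parental line | reagent = ATP stimulus | measured by = intracellular calcium via Fluo-8 no-wash fluorescent dye | control set = ATP and no-ATP DMSO wells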
OX1R antag-1: antagonists of human orexin 1 receptor (OX1R) | inhibition, % at 6.6 µM | O43613 | OX1R-expressing cells, FRET antagonist read-out | 330,000 tested, 1.8% active | AID 485270; in the data active = inhibition mostly above about 38%, no sharp cut-off; inactive = mostly below about 40%
OX1R antag-2: human HCRTR1 antagonism. O43613. CHO/OX1R cells, Fluo-8 calcium fluorescence, orexin A. inhibition, % at 5 µM. 330,000 tested, 0.43% active. AID 434989;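 active = inhibition above its plate's threshold, mean inhibition of all tested compounds on the plate plus 3 SD, cut at about 37% in these data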
TAAR1 agonist: human TAAR1 agonism; Q96RJ0; CHO RD-HGA16 TAAR1, Fluo-8 calcium fluorescence; vehicle wells 0%, saturating PEA agonist 100%; activation, % at 3 µM; 360,000 tested, 0.99% active;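 active = activation above the mean activation of all test compounds in the run plus 3 SD, cut at about 38% in these data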
Target sequence (Q96RJ0 whole entry, looked up): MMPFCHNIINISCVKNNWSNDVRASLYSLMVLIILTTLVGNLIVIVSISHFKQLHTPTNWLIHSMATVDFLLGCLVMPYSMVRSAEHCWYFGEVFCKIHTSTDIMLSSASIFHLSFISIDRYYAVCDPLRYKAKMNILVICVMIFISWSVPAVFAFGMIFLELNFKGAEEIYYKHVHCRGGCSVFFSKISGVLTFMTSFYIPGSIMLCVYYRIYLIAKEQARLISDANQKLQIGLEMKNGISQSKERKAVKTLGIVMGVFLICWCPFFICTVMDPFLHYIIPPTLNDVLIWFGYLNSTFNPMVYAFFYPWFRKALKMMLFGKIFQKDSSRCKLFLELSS
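Assay system: CHO-derived RD-HGA16 cells with stable Gα16 and human TAAR1; timing: 17-24 h seeding, 75 min 37 °C dye, 30 min RT; read-out: % activation from peak over basal fluorescence ratio, DMSO-to-PEA scaled; measured by: kinetic Fluo-8 calcium fluorescence; benchmarks: low control DMSO, high control PEA (EC100); doses: 3 µM single concentration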
TAAR1 antagonist: antagonists of human TAAR1; CHO RD-HGA16 TAAR1, Fluo-8 calcium fluorescence, antagonist; inhibition, % at 3 µM; 360,000 tested, 1.5% active; AID 624466;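 active = inhibition above a per-plate cutoff, the mean inhibition of test compounds on that plate plus 3 SD, cut at about 49% in these data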
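Test system: CHO RD-HGA16 cells bearing hTAAR1 | Reagent: β-PEA, EC80 | Compound dosing: 3 µM, single point | Schedule: Dye loading 75 min at 37 °C, then 30 min room temperature | Signal: Calcium fluorescence with Fluo-8 | Evaluation: Percent inhibition of PEA-evoked calcium signal, max/basal emission ratio | Control set: DMSO-only wells and EC80 β-PEA-stimulated wells | Repeats: Singlicate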
Large screens that a line does not name were inactive. A selection: hits, their analogues and other compounds. The true share with any hit is near 4%.

CC1CCCN(C(=O)Nc2ccc([N+](=O)[O-])cc2)C1 (stereo not given)	none (no result: CHO parental Ca, OX1R antag-1, OX1R antag-2)
COc1ccccc1CCNC(=O)C(=O)NCC1OCCN1S(=O)(=O)c1ccc(Cl)cc1 (stereo not given)	none
CCC(=C(c1ccccc1)c1ccc(OCCN(C)C)cc1)c1ccccc1	none (no result: CHO parental Ca, OX1R antag-1, OX1R antag-2)
COc1ccc(OC)c(/C=N/NC(=O)c2cc3c(OC)c(OC)ccc3[nH]2)c1	none
CCOC(=O)c1sc2nc(CSc3ccccc3)nc(N3CCC(C(N)=O)CC3)c2c1C	none
Oc1[nH]c2ccccc2c1C=Nc1ccc2c(c1)OCO2	OX1R antag-1 59
N#Cc1ccc(NC(=O)Nc2ccc(Oc3ccc(NC(=O)Nc4ccc(C#N)cc4)cc3)cc2)cc1	CHO parental Ca 38
CCn1ncc(C2=NOC(C(=O)NCCc3ccccc3)C2)c1C (stereo not given)	TAAR1 agonist 61
COc1ccc(C(=O)CSc2nc3ccccc3n2CC(=O)c2ccccc2)cc1	TAAR1 antagonist 59
COc1ccccc1N(C(=O)CCl)c1cn(C(C)=O)c2ccccc12	none
CC(C)c1cc(-c2cc(C(=O)NCc3ccccc3)on2)nc(NCC2CC2)n1	CHO parental Ca 44, OX1R antag-2 62, TAAR1 agonist 68, TAAR1 antagonist 77
COc1cccc(CNC(=O)[C@H]2CCCN2C(=O)[C@H]2CCCN2C(=O)c2ccc(F)cc2F)c1	none (no result: CHO parental Ca, OX1R antag-1, OX1R antag-2)
Cc1ccc2nc(SCC(=O)Nc3cccc([N+](=O)[O-])c3)[nH]c2c1	OX1R antag-2 53
Cc1cccc(N2C(=O)c3ccccc3C2=O)n1	none
CCOC(=O)Cc1csc(NC(=O)CSc2ncnc3c2cnn3-c2ccccc2Cl)n1	TAAR1 antagonist 62 (no result: CHO parental Ca, OX1R antag-1, OX1R antag-2)
O=C(N[C@H](C(=O)N1CCC[C@H]1C(=O)NCc1ccccc1)C1CCCCC1)c1ccc(Cl)c(Cl)c1	none (no result: CHO parental Ca, OX1R antag-1, OX1R antag-2)
CCOC(=O)CNC(=O)Cn1cnc2c(cnn2-c2ccc(C)cc2)c1=O	none
Cc1nc(SCc2nc3cc(Cl)c(F)cc3[nH]2)c2oc3ccccc3c2n1	OX1R antag-1 53
Cn1cc([N+](=O)[O-])c(C(=O)N/N=C/c2ccncc2)n1	OX1R antag-1 75
CC(CC(=O)N1CCN(c2ccccc2)CC1)S(=O)(=O)c1ccc2c(c1)NC(=O)CO2 (stereo not given)	TAAR1 antagonist 53
COc1ccccc1CCn1cnc(-c2ccc(F)cc2)c1C(C)C	none (no result: CHO parental Ca, OX1R antag-1, OX1R antag-2)
Cc1cc(OCc2cc(C(=O)N3CCC(Oc4cccnc4)CC3)no2)cc(C)c1Cl	CHO parental Ca 56, TAAR1 antagonist 53
CCCCCc1c(-c2ccc(Cl)cc2)ncn1CCc1ccccc1OC	none (no result: CHO parental Ca, OX1R antag-1, OX1R antag-2)
[O-][n+]1ccccc1C(O)CSc1ccccc1 (stereo not given)	none (no result: CHO parental Ca, OX1R antag-1, OX1R antag-2)
O=C(NCC1CCCCC1)c1cc(S(=O)(=O)N2CCOCC2)ccc1F	TAAR1 agonist 39.3
CCCOc1ccc(/C=N/NC(=O)CN(c2ccc(OCC)cc2)S(C)(=O)=O)cc1	none
O=[N+]([O-])c1cc(Br)c2nsnc2c1N1CCOCC1	OX1R antag-1 29
